In ChEMBL document CHEMBL1148977, “Inhibitory effects of bufadienolides on interleukin-6 in MH-60 cells” (J Nat Prod, 2004):

Tests used:
[1] = tested on: MH60; experiment: Growth inhibition of IL6-dependent mouse MH60 cells after 72 hrs by MTT assay in presence of human recombinant IL6; format: functional, cell-based; details: MH60, 72 h
Summary of the method: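 IL-6-dependent MH-60 mouse B-cell/myeloma hybridoma kept in RPMI 1640 + 10% FCS containing 0.5 ng/mL recombinant human IL-6. 0.5 × 10^4 cells/well in rhIL-6 medium pre-incubated 24 h at 37 °C, 5% CO2, then treated 72 h with graded compound concentrations. Growth by MTT; mean with standard errors of 3–4 experiments.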

[2] = tested on: MH60; experiment: Growth inhibition of IL-6-independent mouse MH60 cells after 72 hrs by MTT assay; format: functional, cell-based; details: MH60, 72 h
Summary of the method: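 Mouse B-cell/myeloma hybridoma MH-60 subline adapted to grow without IL-6 (rhIL-6 withdrawn gradually), kept in RPMI 1640 + 10% FCS with no rhIL-6. 0.5 × 10^4 cells/well pre-incubated 24 h at 37 °C, 5% CO2, then exposed 72 h to graded compound concentrations. MTT read-out; mean with standard errors of 3–4 experiments.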

## CCCCC(=O)O[C@H]1CC[C@@]2(C)[C@H](CC[C@@H]3[C@@H]2CC[C@]2(C)[C@@H]([C@@]45C=CC(=O)O[C@@H]4O5)C[C@H]4O[C@]342)C1
[1]
  IC50: 6.4 µM
[2]
  IC50: 19.1 µM

## C[C@]12CC[C@H](OC=O)C[C@H]1CC[C@@H]1[C@@H]2CC[C@]2(C)[C@@H]([C@@]34C=CC(=O)O[C@@H]3O4)C[C@H]3O[C@]132
[1]
  IC50: 5.6 µM
[2]
  IC50: 12.9 µM

## CC(=O)O[C@@H]1[C@H]2O[C@]23[C@@H]2CC[C@@H]4C[C@@H](O)CC[C@]4(C)[C@H]2CC[C@]3(C)[C@H]1[C@@]12C=CC(=O)O[C@@H]1O2
[1]
  IC50: > 54.2 µM
[2]
  IC50: > 54.2 µM

## CC(=O)O[C@H]1[C@H]2O[C@]23[C@@H]2CC[C@@H]4C[C@@H](O)CC[C@]4(C)[C@H]2CC[C@]3(C)[C@H]1c1ccc(=O)oc1 [CINOBUFAGIN]
[1]
  IC50: > 56.3 µM
[2]
  IC50: > 56.3 µM

## C[C@]12CC[C@H](O)C[C@H]1CC[C@@H]1[C@@H]2CC[C@]2(C)[C@@H](c3ccc(=O)oc3)CC[C@]12O [BUFALIN]
[1]
  IC50: 31.9 µM
[2]
  IC50: > 64.8 µM

## C[C@]12CC[C@H](O)C[C@H]1CC[C@@H]1[C@@H]2CC[C@]2(C)[C@@H]([C@]34C=CC(=O)O[C@H]3O4)CC[C@]12O
[1]
  IC50: > 62.2 µM
[2]
  IC50: > 62.2 µM

## CC(C)(C)C(=O)O[C@H]1CC[C@@]2(C)[C@H](CC[C@@H]3[C@@H]2CC[C@]2(C)[C@@H]([C@]45C=CC(=O)O[C@H]4O5)C[C@H]4O[C@]342)C1
[1]
  IC50: 6.8 µM
[2]
  IC50: > 53.2 µM

## CCCC(=O)O[C@H]1CC[C@@]2(C)[C@H](CC[C@@H]3[C@@H]2CC[C@]2(C)[C@@H]([C@]45C=CC(=O)O[C@H]4O5)C[C@H]4O[C@]342)C1
[1]
  IC50: 9.4 µM
[2]
  IC50: > 54.8 µM

## C[C@]12CCC(=O)C[C@H]1CC[C@@H]1[C@@H]2CC[C@]2(C)[C@@H](c3ccc(=O)oc3)C[C@H]3O[C@]132
[1]
  IC50: 2.4 µM
[2]
  IC50: 8.4 µM

## C[C@]12CCC(=O)C[C@H]1CC[C@@H]1[C@@H]2CC[C@]2(C)[C@@H]([C@]34C=CC(=O)O[C@H]3O4)C[C@H]3O[C@]132
[1]
  IC50: 4.3 µM
[2]
  IC50: 8.3 µM

## CC(=O)O[C@H]1CC[C@@]2(C)[C@H](CC[C@@H]3[C@@H]2CC[C@]2(C)[C@@H]([C@@]45C=CC(=O)O[C@@H]4O5)C[C@H]4O[C@]342)C1
[1]
  IC50: 14.3 µM
[2]
  IC50: 21.9 µM

## C[C@]12CC[C@H](O)C[C@H]1CC[C@@H]1[C@@H]2CC[C@]2(C)[C@@H]([C@@]34C=CC(=O)O[C@@H]3O4)CC[C@]12O
[1]
  IC50: > 62.2 µM
[2]
  IC50: > 62.2 µM

## CC(=O)O[C@H]1CC[C@@]2(C)[C@H](CC[C@@H]3[C@@H]2CC[C@]2(C)[C@@H]([C@]45C=CC(=O)O[C@H]4O5)C[C@H]4O[C@]342)C1
[1]
  IC50: 5.3 µM
[2]
  IC50: > 56.6 µM

## CC(=O)O[C@H]1CC[C@@]2(C)[C@H](CC[C@@H]3[C@@H]2CC[C@]2(C)[C@@H](c4ccc(=O)oc4)C[C@H]4O[C@]342)C1
[1]
  IC50: > 58.7 µM
[2]
  IC50: > 58.7 µM

## CCCCC(=O)O[C@H]1CC[C@@]2(C)[C@H](CC[C@@H]3[C@@H]2CC[C@]2(C)[C@@H]([C@]45C=CC(=O)O[C@H]4O5)C[C@H]4O[C@]342)C1
[1]
  IC50: 11.6 µM
[2]
  IC50: > 53.2 µM

## CC(=O)O[C@H]1C[C@]2(O)[C@@H]3CC[C@@H]4C[C@@H](O)CC[C@]4(C)[C@H]3CC[C@]2(C)[C@H]1c1ccc(=O)oc1 [BUFOTALIN]
[1]
  IC50: > 56.2 µM
[2]
  IC50: > 56.2 µM

## CC(=O)O[C@@H]1[C@H]2O[C@]23[C@@H]2CC[C@@H]4C[C@@H](O)CC[C@]4(C)[C@H]2CC[C@]3(C)[C@H]1[C@]12C=CC(=O)O[C@H]1O2
[1]
  IC50: > 54.2 µM
[2]
  IC50: > 54.2 µM

## C[C@]12CC[C@H](OC=O)C[C@H]1CC[C@@H]1[C@@H]2CC[C@]2(C)[C@@H]([C@]34C=CC(=O)O[C@H]3O4)C[C@H]3O[C@]132
[1]
  IC50: 8.9 µM
[2]
  IC50: > 58.4 µM

## C[C@]12CC[C@H](OC=O)C[C@H]1CC[C@@H]1[C@@H]2CC[C@]2(C)[C@@H](c3ccc(=O)oc3)C[C@H]3O[C@]132
[1]
  IC50: > 60.7 µM
[2]
  IC50: > 60.7 µM

## CCCC(=O)O[C@H]1CC[C@@]2(C)[C@H](CC[C@@H]3[C@@H]2CC[C@]2(C)[C@@H]([C@@]45C=CC(=O)O[C@@H]4O5)C[C@H]4O[C@]342)C1
[1]
  IC50: 2 µM
[2]
  IC50: 17.5 µM

## C[C@]12CC[C@H](O)C[C@H]1CC[C@@H]1[C@@H]2CC[C@]2(C)[C@@H]([C@]34C=CC(=O)O[C@H]3O4)C[C@H]3O[C@]132
[1]
  IC50: 24.8 µM
[2]
  IC50: > 62.5 µM

## C[C@]12CC[C@H](O)C[C@H]1CC[C@@H]1[C@@H]2CC[C@]2(C)[C@@H]([C@@]34C=CC(=O)O[C@@H]3O4)C[C@H]3O[C@]132
[1]
  IC50: 18.3 µM
[2]
  IC50: 45 µM

## C[C@]12CCC(=O)C[C@H]1CC[C@@H]1[C@@H]2CC[C@]2(C)[C@@H]([C@@]34C=CC(=O)O[C@@H]3O4)C[C@H]3O[C@]132
[1]
  IC50: 1.3 µM
[2]
  IC50: 4.3 µM

## CC(C)(C)C(=O)O[C@H]1CC[C@@]2(C)[C@H](CC[C@@H]3[C@@H]2CC[C@]2(C)[C@@H]([C@@]45C=CC(=O)O[C@@H]4O5)C[C@H]4O[C@]342)C1
[1]
  IC50: 18.1 µM
[2]
  IC50: 34 µM

## C[C@]12CC[C@H](O)C[C@H]1CC[C@@H]1[C@@H]2CC[C@]2(C)[C@@H](c3ccc(=O)oc3)C[C@H]3O[C@]132 [BUFOGENIN]
[1]
  IC50: 22.9 µM
[2]
  IC50: > 65.1 µM
